# Tests used:
# [1] = Stability to hydrolysis of the imide ring in PBS buffer; assay type: physicochemical
# Method in brief: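 Fluorophore-bearing model peptides are incubated in PBS at pH 6, 7 and 8 and 28 °C, with fluorescence monitored in a 96-well plate over 24 hrs. For the 4-DMAP peptide, percent conversion is the percent loss of fluorescence from time zero.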
# [2] = Stability toward 4-methylpiperidine / piperidine; assay type: physicochemical; conditions: during preparation of fluorescent peptides by SPPS
# Method in brief: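 Resin-bound model peptides are treated with 4-methylpiperidine under conditions simulating a standard Fmoc-deprotection cycle. Treated and untreated samples are cleaved from the resin under acidic conditions. Crude mixtures are analysed by HPLC and ESI mass spectrometry for hydrolysis byproducts.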
# [3] = Photophysical properties of the fluorescent KR peptides; assay type: physicochemical; conditions: visible spectrum
# [4] = cited from earlier work
structure (smiles),measurement,setting,value
"CN(C)c1ccc2c(c1)C(=O)NC2=O [4-DMAP, 4-N,N-dimethylaminophthalimide, reference compound]",hydrolysis product fluorescence (in words),"[1]; hydrolysis of the imide ring, high pH",non-fluorescent byproduct
"CN(C)c1ccc2cc3c(cc2c1)C(=O)NC3=O [6-DMN, 6-N,N-dimethylamino-2,3-naphthalimide, reference compound]",emission maximum of fluorescent species from hydrolysis,"[1]; hydrolysis product, high pH",470-480 nm
"CN(C)c1ccc2c3c(cccc13)C(=O)NC2=O [4-DMN, 4-N,N-dimethylamino-1,8-naphthalimide]",fluorescence emission after 24 hrs (in words),"[1]; PBS buffer, 28 °C, 24 hrs, Figure 2b, harshest conditions anticipated",no significant change in fluorescence
"CN(C)c1ccc2c3c(cccc13)C(=O)N(C[C@H](NC(=O)OCC1c3ccccc3-c3ccccc31)C(=O)O)C2=O [compound 4, N-α-Fmoc-(4-N,N-Dimethylamino-1,8-naphthalimido)-alanine]",susceptibility to piperidine (in words),[2],shows no susceptibility to piperidine
"CN(C)c1ccc2c3c(cccc13)C(=O)N(C[C@H](N)C(=O)O)C2=O [4-DMNA, 4-N,N-dimethylamino-1,8-naphthalimidoalanine]",wavelength of excitation of the fluorophore / amino acid,[3],400-450 nm
same,relative stability of fluorescent side-chain (in words),[1]; compared with 4-DAPA and 6-DMNA,significantly more stable than those of 4-DAPA and 6-DMNA
"CN(C)c1ccc2cc(C(=O)CBr)ccc2c1 [BADAN, 6-bromoacetyl-2-dimethylaminonaphthalene]",fluorescence quantum yield in water (Φwater),[4],0.18
